Tests used:
[1] = Plasma protein binding by equilibrium dialysis; format: in vitro ADME, human; conditions: 5 μM, 37 °C, 6 hours
Procedure, shortened: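 Equilibrium dialysis with test compound at 5 μM initial in the plasma chamber against PBS in the receiver chamber. Shaken at 37 °C for 6 h. Samples from both chambers were matrix-matched to 1:1 plasma:PBS and quantified by LC-MS/MS. Fraction bound = ([plasma] – [PBS]) / [plasma]. Run in triplicate.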

S. aureus ATCC 29213 = assay: Prevention of biofilm formation, microtiter dish assay; format: cell-based, Staphylococcus aureus; conditions: 2 μg/mL, 24 h
Procedure, shortened: (§1)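 Static biofilm prevention assay with S. aureus ATCC 29213 or MRSA clinical isolates from local hospitals in central China. Strains were grown in TSB plus 1% glucose in 96-well tissue-culture plates with test compound (0.0125–8 μg/mL) for 24 h. Wells were washed with sterile water and stained with 0.1% (w/v) crystal violet. Stain was solubilised in 95% ethanol and read at 540 nm. Results are reduction in biofilm mass, from three independent experiments in triplicate.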

[2] = Hepatic microsome stability assay; format: in vitro ADME, mouse
[3] = Hepatic microsome stability assay; format: in vitro ADME, human
MRSA [4] = assay: Prevention of biofilm formation, microtiter dish assay; format: cell-based, Staphylococcus aureus; conditions: for inhibition of biofilm formation: 0.0125–8 μg/mL, 24 h
Procedure, shortened: as §1

MRSA [5] = assay: MRSA mouse peritonitis model; format: in vivo; conditions: for MRSA in blood or kidney of the survived mice: 14 days after administration
[6] = mouse, liver microsomes, pH 7.4

half-life at 1 μM [2, 6] | microsomal CLint at 1 μM [2, 6] | microsomal CLint at 1 μM ([3]; human, liver microsomes, pH 7.4) | Structure (SMILES) | Plasma Protein Binding, Bound [1] | Plasma Protein Binding, Free [1] | reduction of biofilm formation (S. aureus ATCC 29213) | Intrinsic Clearance ([2]; mouse liver microsomes 1 mg/mL, 1 μM compound) | T1/2 ([2]; mouse liver microsomes 1 mg/mL, 1 μM compound, 37 °C) | Intrinsic Clearance ([3]; human liver microsomes) | inhibition of biofilm formation (MRSA [4]) | MRSA in blood or kidney of the survived mice (MRSA [5]) | mice survival (MRSA [5]; C57BL/6J mice, 50 mg/kg i.p. at 1 h and 5 h post infection, 14 days) | biofilm reduction, comparison of PTM with PTM-2t (MRSA [4])
– | – | – | CCSC1CC(=O)C(C)(CCC(=O)Nc2c(O)ccc(C(=O)O)c2O)C2C3CC4CC12CC4(C)O3 (centres unmarked) [2t] | 35.0% | 65.0% | over 95% | 46 µL/min/mg | 15.0 min | 32.0 µL/min/mg | dose-dependently inhibited | a significant number of MRSAs was still present | 80% | –
13.6 min | 51 µL/min/mg | 14 µL/min/mg | CC12C[C@@]34C=CC(=O)[C@@](C)(CCC(=O)Nc5c(O)ccc(C(=O)O)c5O)C3[C@H](CC1C4)O2 (some centres unmarked) [PTM, platensimycin, reference compound] | 66.0% | – | over 95% | – | – | – | dose-dependently inhibited | – | – | reduced more biofilm from MRSA than PTM-2t
– | – | – | CN[C@H](CC(C)C)C(=O)N[C@H]1C(=O)N[C@@H](CC(N)=O)C(=O)N[C@H]2C(=O)N[C@H]3C(=O)N[C@H](C(=O)N[C@H](C(=O)O)c4cc(O)cc(O)c4-c4cc3ccc4O)[C@H](O)c3ccc(c(Cl)c3)Oc3cc2cc(c3O[C@@H]2O[C@H](CO)[C@@H](O)[C@H](O)[C@H]2O[C@H]2C[C@](C)(N)[C@H](O)[C@H](C)O2)Oc2ccc(cc2Cl)[C@H]1O [vancomycin, reference compound] | – | – | – | – | – | – | – | Only a few MRSA were present | – | –

From PMC6763203 (Molecular pharmaceutics, 2019)
